Screens as filed in PubChem BioAssay.
proCasp3 act: activators of human procaspase-3; recombinant procaspase-3 D3A, Ac-DEVD-pNA absorbance 405 nm; activation, % at 8.5 µM; P42574; 330,000 tested, 0.11% active;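 active means activation above the mean of all tested compounds plus 3 SD, cut at about 21% in these data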
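Assay system – Procaspase-3 D3A mutant · Benchmarks – DMSO low control, extra-enzyme high control · Technique – 405 nm absorbance of p-nitroaniline, reads at 0 and 120 min · Doses – 8.5 µM nominal · Measure – % activation between DMSO and enzyme-spiked controls · Also added – Ac-DEVD-pNA chromogenic peptide substrate · Schedule – 1 h compound preincubation, 2 h substrate hydrolysis at 25 °C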
PolyA inhibitor: yeast polyadenylation inhibition; S. cerevisiae SKY197-pL101 polyadenylation reporter, beta-gal luminescence; efflux-impaired pdr1/pdr3 knockout yeast; score 100 = 6 SD above DMSO; activity score, % at 12 µM; 300,000 tested, 0.02% active; AID 1875;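 active means lowest replicate activity score at least 50, where 100 means six control SD above control mean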;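 further: yeast exposed to compound for 9 h at 30 °C; higher score means more reporter readthrough which indicates perturbed polyadenylation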
proCasp7 act: activates human procaspase-7, counter-screen for procaspase-3 activators. activation, % at 8.5 µM. recombinant procaspase-7, Ac-DEVD-pNA absorbance 405 nm; D23A/D198A/D206A triple mutant, cannot self-cleave; scale: DMSO 0, 5 µM enzyme 100. 330,000 tested, 0.093% active. AID 463210. P55210;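 active means percent activation above the screen-wide mean plus 3 SD, cut at about 25% in these data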
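Assay system: Uncleavable procaspase-7 mutant enzyme | Input: 2 µM procaspase-7 mutant as dispensed | Timing: 1 h compound preincubation, 2 h substrate cleavage, 25 °C | Repeats: One well per compound | Control set: DMSO wells as 0%, DMSO with 5 µM added PC-7 as 100% | Technique: Epi-absorbance of released pNA at 405 nm, two timepoints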
AHR activator: activates the human aryl hydrocarbon receptor; AID 2796; activation, % at 5 µM; 320,000 tested, 2.5% active; P35869; AHR-responsive luciferase reporter cells, luminescence; in the data active means activation above about 47%
Target sequence (P35869 whole entry, looked up): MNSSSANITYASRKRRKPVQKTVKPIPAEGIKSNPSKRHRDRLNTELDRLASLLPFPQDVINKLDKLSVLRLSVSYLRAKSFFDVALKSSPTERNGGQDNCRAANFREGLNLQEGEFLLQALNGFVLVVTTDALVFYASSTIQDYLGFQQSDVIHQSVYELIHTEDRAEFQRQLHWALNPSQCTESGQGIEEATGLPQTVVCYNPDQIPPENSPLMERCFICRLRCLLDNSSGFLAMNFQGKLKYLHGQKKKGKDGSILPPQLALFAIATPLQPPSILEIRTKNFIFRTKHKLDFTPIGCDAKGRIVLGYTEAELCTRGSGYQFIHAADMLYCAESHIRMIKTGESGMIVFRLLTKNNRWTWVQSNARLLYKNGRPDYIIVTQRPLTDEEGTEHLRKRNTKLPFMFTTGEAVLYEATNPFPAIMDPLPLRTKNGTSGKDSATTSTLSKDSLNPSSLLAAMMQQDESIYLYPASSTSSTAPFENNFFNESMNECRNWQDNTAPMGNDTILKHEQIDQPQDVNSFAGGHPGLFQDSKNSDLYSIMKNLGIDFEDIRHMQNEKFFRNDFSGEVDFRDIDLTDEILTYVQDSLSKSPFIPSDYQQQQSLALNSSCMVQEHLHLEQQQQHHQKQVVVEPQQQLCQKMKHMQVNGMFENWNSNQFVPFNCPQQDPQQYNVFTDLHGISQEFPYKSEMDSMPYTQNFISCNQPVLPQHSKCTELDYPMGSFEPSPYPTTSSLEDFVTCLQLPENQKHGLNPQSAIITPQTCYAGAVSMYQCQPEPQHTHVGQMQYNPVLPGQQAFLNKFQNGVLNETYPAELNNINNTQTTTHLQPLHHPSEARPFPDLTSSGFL
Numbers stand for hits; n = inactive; x = no result shown. Hits are enriched below; roughly 2.6% of the tested compounds scored in any of these assays.

SMILES	proCasp3 act	PolyA inhibitor	proCasp7 act	AHR activator
COc1cc2cc(CN(Cc3cccs3)C(=S)Nc3ccc(C)cc3)c(=O)[nH]c2cc1OC	n	n	n	50
O=C(Nc1ccccc1Cl)c1csc(-c2cccnc2)n1	n	n	n	48.2
COc1ccc(-c2sc3cc4c(cc3c2C#CCO)OCO4)cc1	n	x	n	77.2
CC(=O)c1ccccc1NC(=O)c1ccc(OCc2c(C)noc2C)cc1	n	x	n	n
O=C(c1ccccc1)c1ncc(C(F)(F)F)cc1Cl	n	n	n	n
COc1ccc(C(=O)N/C(=C\c2cn(C)c3ccccc23)C(=O)N2CCN(C)CC2)cc1OC	n	n	n	n
O=C(N/N=C/c1cc2c(cc1Br)OCO2)c1cccnc1	n	n	n	48
O=c1oc2ccccc2c(Nc2cc3ccccc3cc2O)c1[N+](=O)[O-]	n	n	n	63
COc1ccc(-c2cn3cc(C(=O)NN)ccc3n2)cc1	n	n	n	55.2
CC(=O)c1ccc(Nc2cc(C)nc3c(C)cccc23)cc1	n	n	n	49.3
CCc1noc(C)c1C(=O)Nc1nc2ccc(F)cc2s1	n	n	n	52
O=C(Nc1cccc(C(F)(F)F)c1)c1cccnc1NCCO	n	n	n	52.3
CCOc1cc(CNn2cn[nH]c2=S)cc(Cl)c1OCc1ccccc1F	n	n	n	n
COc1ccc(NC(=O)c2ccccc2NC(=O)c2ccco2)cc1	n	n	n	63
CCn1c2ccccc2c2cc(NC(C)=O)ccc21	n	n	n	50.5
O=C(CSc1nnc(CNc2ccc(F)cc2)n1CC1CCCO1)N1CCOCC1 (stereo not drawn)	x	n	x	x
COc1ccc(CNC(=O)CSc2nc3cccnc3s2)cc1	n	n	n	n
c1cc2cc(-c3c(-c4ccc5c(c4)OCO5)noc3-c3ccsc3)ccc2[nH]1	n	n	n	49
O=S(=O)(Cc1ncc(C(F)(F)F)cc1Cl)c1ccccc1	n	n	n	n
Cc1ccc(Sc2ccc(NC(=O)c3ccc(S(C)(=O)=O)cc3Cl)cc2)cc1	n	n	n	47.8
Cc1cccc(OCCOCCSc2ncccn2)c1	n	n	n	61.8
CCN(CC)C(=O)c1ccc(CS(=O)(=O)Cc2ccccc2)cc1	x	n	x	x
O=C(Nc1ccc2c(c1)oc1ccccc12)C1CC1	n	n	n	74
CCN(Cc1ccc(C#CCCO)cc1)CC1CCCN(CCc2cccc(F)c2)C1 (stereo not drawn)	n	n	n	n
CC(OC(=O)CN1C(=O)NC2(CCCC2)C1=O)c1ccc(F)cc1 (stereo not drawn)	n	x	n	n
SMILES	proCasp3 act	PolyA inhibitor	proCasp7 act	AHR activator
Oc1ccc2ccccc2c1N=Nc1ccccc1F	n	n	n	50
Cn1c(N)c(C(=O)N/N=C/c2ccccc2)sc1=S	n	n	n	100.6
COc1cccc(OC)c1C(=O)Nc1sc2c(c1C#N)CCC2	n	n	n	53.9
CCOc1ccccc1C(=O)NC(C(=O)N(C)Cc1ccc2c(c1)OCO2)C(C)C (stereo not drawn)	n	x	n	n
COc1ccccc1N1C(=O)C(Cl)=C(Nc2ccccc2O)C1=O	x	n	x	x
CC(C)CN(C(=O)COC(=O)C12CC3CC(CC(C3)C1)C2)c1c(N)n(Cc2ccccc2)c(=O)[nH]c1=O	n	n	n	n
O=C(OCc1nc2ccsc2c(=O)[nH]1)c1ccccc1	n	n	n	n
CC(C)CN1C(=O)c2ccc(NC(=O)C3CC3)cc2C1=O	n	n	n	n
O=c1c2ccccc2nc(COc2ccccc2)n1/N=C/c1c[nH]c2ccccc12	n	n	n	63
Cc1cc(OCc2cc(C(=O)NC(C)c3c(C)nn(C)c3C)no2)cc(C)c1Cl (stereo not drawn)	n	n	n	n
COCCCNC(=O)CCC(=O)NNc1nc2ccccc2c2nc(-c3ccccc3)nn12	n	n	n	62.4
C/C(=C\C(=S)Nc1ccccc1)Nc1ccc2ccccc2c1	n	n	n	n
CC(C)C[C@H]1CN=C(Nc2ccccc2)N1CC1CCC(C)CC1 (stereo partly drawn)	n	n	n	n
COCCNC(=O)CCC(=O)NNc1nc2ccccc2c2nc(-c3ccccc3)nn12	n	n	n	60.5
O=C(NCc1ccc(Cl)cc1)C1CCCN(c2cnccn2)C1 (stereo not drawn)	n	n	n	78.2
CSC(=S)N/N=C(\C)c1ccc(Br)cc1	n	n	n	n
O=C1c2ccccc2C(=O)c2cc(NC(=O)C3CC3)ccc21	n	n	n	168
CCOc1ccccc1NC(=O)c1ccc(C(=O)Nc2ccccc2OCC)nc1	n	n	n	72
COc1ccc(C(=O)NN)cc1	n	n	n	n
S=c1[nH]nc(-c2ccccc2)n1/N=C/c1cccs1	n	n	n	n
Cc1cccc(CCNC(=O)C2CCCN(c3cnccn3)C2)c1 (stereo not drawn)	n	n	n	73
CCN(CC)C(=O)Oc1ccc(Cl)c2cccnc12	n	n	n	n
COCCn1c(C)cc(/C=C2\NC(=S)N(C)C2=O)c1C	n	n	n	56.9
COc1cc2cc(CN(Cc3cccs3)C(=S)Nc3cccc(C)c3)c(=O)[nH]c2cc1OC	n	n	n	n
CC(NC(=O)Nc1ccccc1Cl)c1ccc2c(c1)OCO2 (stereo not drawn)	n	n	n	n
SMILES	proCasp3 act	PolyA inhibitor	proCasp7 act	AHR activator
S=C(Nc1ccc(Oc2ccccc2)cc1)NC1CCCCCC1	n	n	n	n
O=C(Nc1ccccc1C(=O)Nc1ccc2c(c1)OCO2)c1ccco1	n	n	n	47
CCOc1ccccc1N1CCN(C(=S)Nc2ccc(S(=O)(=O)Nc3ncccn3)cc2)CC1	n	n	n	n
Fc1ccccc1-n1cc(-c2ccccc2)[nH]c1=S	n	n	n	n
Cc1cc(C(=O)COc2ccccc2[N+](=O)[O-])c(C)n1C1CC1	n	n	n	63
C=CCSc1nc(-c2ccc(OC)cc2)c(C#N)c(=O)n1CC=C	x	n	x	x
O=C(CSCc1nc2ccccc2[nH]1)Nc1ccc2ccccc2c1	n	n	n	60.4
COc1ccccc1/C=C/C(=O)N1CCC(c2ccccc2)C1 (stereo not drawn)	n	n	n	66.0
Clc1cccc(N/N=C(\Cc2nc3ccccc3[nH]2)c2ccccc2)c1	n	n	n	64
CCn1c2ccccc2c2cc(NC(=O)COc3ccccc3OC)ccc21	n	n	n	62.3
Cc1cnc(NC(=O)c2ccc(OCC3CCCO3)cc2)s1 (stereo not drawn)	n	n	n	n
CCOc1ncccc1C(=O)NNC(=O)c1ccccc1-n1cccc1	n	n	n	61
O=C(C(=O)N1CCCc2ccccc21)c1cn(CC(=O)N2CCOCC2)c2ccccc12	n	x	n	n
CC(C)(C)n1nc2c(c1NC(=O)c1ccc(Cl)c([N+](=O)[O-])c1)CS(=O)(=O)C2	n	n	n	n
NC(=S)N/N=C/c1ccc(-c2ccc(SC(F)F)cc2)o1	n	n	n	53
